The source of these data is ChEMBL document CHEMBL1135971, “(2S,1'S,2'S,3'R)-2-(2'-carboxy-3'-methylcyclopropyl) glycine is a potent and selective metabotropic group 2 receptor agonist with anxiolytic properties” (2002).

Assay [1] deals with Metabotropic glutamate receptor 2 (Homo sapiens) (UniProt Q14416). Put plainly: Inhibition of c-AMP by human Metabotropic glutamate receptor 2 (mGluR2) expressed in non-neuronal cells. It is filed as cell-based. The method in brief:
(§1)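 Clonal nonneuronal cell lines expressing each mGlu subtype, washed in PBS with 3 mM glucose and 500 μM IBMX, preincubated 30 min at 37 °C. Compound added with forskolin (15 μM final), 20 min at 37 °C. Stopped with 6 mM EDTA and boiling. cAMP measured by [3H]cAMP SPA, with protein per well by Bradford assay. Read-out: EC50 for inhibition of forskolin-stimulated cAMP.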

For assay [2], the target named is Metabotropic glutamate receptor 6 (Homo sapiens) (UniProt O15303). As to the kind of experiment: (§2) Inhibition of c-AMP by human Metabotropic glutamate receptor 6 (mGluR6) expressed in non-neuronal cells. It is filed as cell-based. The method in brief:
as §1

Assay [3] has as its target Metabotropic glutamate receptor 7 (Homo sapiens) (UniProt Q14831). Put plainly: (§3) Inhibition of c-AMP by human Metabotropic glutamate receptor 7 (mGluR7) expressed in non-neuronal cells. It is filed as cell-based. The method in brief: as §1
Assay [4] has as its target Metabotropic glutamate receptor 4 (Homo sapiens) (UniProt Q14833). Put plainly: (§4) Inhibition of c-AMP by human Metabotropic glutamate receptor 4 (mGluR4) expressed in non-neuronal cells. It is filed as cell-based. The method, boiled down:
as §1

For assay [5], the target named is Metabotropic glutamate receptor 3 (Homo sapiens) (UniProt Q14832). Put plainly: (§5) Inhibition of c-AMP by human Metabotropic glutamate receptor 3 (mGluR3) expressed in non-neuronal cells. It is filed as cell-based. The method, boiled down:
as §1

Assay [6] concerns the target Metabotropic glutamate receptor 5 (Homo sapiens) (UniProt P41594). Put plainly: Phosphoinositide hydrolysis by human Metabotropic glutamate receptor 5 (mGluR5) expressed in non neuronal cells. It is filed as cell-based. The method, boiled down: (§6)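 Transfected nonneuronal cells seeded at 2.5 × 10^5 per well in glutamine-free medium for 24 h, then labeled with [3H]myo-inositol (4 µCi/mL) for 20 h. Washed in buffer with 10 mM HEPES, inositol and LiCl. Compound added and incubated 60 min at 37 °C. [3H]inositol monophosphate separated by anion exchange and counted by scintillation. Read-out: EC50 for PI hydrolysis.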

Assay [7] deals with Metabotropic glutamate receptor 8 (Homo sapiens) (UniProt O00222). As to the kind of experiment: Inhibition of c-AMP by human Metabotropic glutamate receptor 8 (mGluR8) expressed in non-neuronal cells. It is filed as cell-based. The method in brief: as §1
Another assay concerns Rattus norvegicus. As to the kind of experiment: Mean effective dose that significantly blocked fear-potentiated startle(oral administration). The following applies: read-out: MED.
Assay [8] deals with Metabotropic glutamate receptor 7 (Homo sapiens) (UniProt Q14831). The assay is described as §3. It is filed as cell-based. The method, boiled down: (§7)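 Clonal nonneuronal cell lines transfected with each mGlu receptor. Cells washed in Dulbecco's PBS with 3 mM glucose and 500 μM IBMX, preincubated 30 min at 37 °C, then washed. Compound added with forskolin (15 μM final) and incubated 20 min at 37 °C. Stopped with 6 mM EDTA plus boiling, cAMP measured by [3H]cAMP SPA and normalised to Bradford protein. EC50 for inhibition of forskolin-stimulated cAMP.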
The source holds these as a separate data set.

Assay [9] concerns the target Metabotropic glutamate receptor 6 (Homo sapiens) (UniProt O15303). Described as §2. It is filed as cell-based. The method, boiled down: as §7
This is another data set of the same source.

Assay [10] concerns the target Metabotropic glutamate receptor 3 (Homo sapiens) (UniProt Q14832). The assay is described as §5. It is filed as cell-based. The method, boiled down: as §7
This is another data set of the same source.

For assay [11], the target named is Metabotropic glutamate receptor 4 (Homo sapiens) (UniProt Q14833). The description is as §4. It is filed as cell-based. The method, boiled down:
as §7
This is another data set of the same source.

Assay [12] addresses Metabotropic glutamate receptor 7 (Rattus norvegicus) (UniProt P35400). Put plainly: Inhibition of c-AMP by rat Metabotropic glutamate receptor 7 mGluR7) expressed in non-neuronal cells.
For assay [13], the target named is Metabotropic glutamate receptor 5 (Homo sapiens) (UniProt P41594). Put plainly: Phosphoinositide hydrolysis by Metabotropic glutamate receptor 5 (mGluR5) expressed in non neuronal cells. It is filed as cell-based. The method, boiled down: as §6

Molecules are shown by their SMILES. Where only a bound is given, the exact number is not on record here.

Chain of Metabotropic glutamate receptor 4 (Homo sapiens) (Q14833 whole entry): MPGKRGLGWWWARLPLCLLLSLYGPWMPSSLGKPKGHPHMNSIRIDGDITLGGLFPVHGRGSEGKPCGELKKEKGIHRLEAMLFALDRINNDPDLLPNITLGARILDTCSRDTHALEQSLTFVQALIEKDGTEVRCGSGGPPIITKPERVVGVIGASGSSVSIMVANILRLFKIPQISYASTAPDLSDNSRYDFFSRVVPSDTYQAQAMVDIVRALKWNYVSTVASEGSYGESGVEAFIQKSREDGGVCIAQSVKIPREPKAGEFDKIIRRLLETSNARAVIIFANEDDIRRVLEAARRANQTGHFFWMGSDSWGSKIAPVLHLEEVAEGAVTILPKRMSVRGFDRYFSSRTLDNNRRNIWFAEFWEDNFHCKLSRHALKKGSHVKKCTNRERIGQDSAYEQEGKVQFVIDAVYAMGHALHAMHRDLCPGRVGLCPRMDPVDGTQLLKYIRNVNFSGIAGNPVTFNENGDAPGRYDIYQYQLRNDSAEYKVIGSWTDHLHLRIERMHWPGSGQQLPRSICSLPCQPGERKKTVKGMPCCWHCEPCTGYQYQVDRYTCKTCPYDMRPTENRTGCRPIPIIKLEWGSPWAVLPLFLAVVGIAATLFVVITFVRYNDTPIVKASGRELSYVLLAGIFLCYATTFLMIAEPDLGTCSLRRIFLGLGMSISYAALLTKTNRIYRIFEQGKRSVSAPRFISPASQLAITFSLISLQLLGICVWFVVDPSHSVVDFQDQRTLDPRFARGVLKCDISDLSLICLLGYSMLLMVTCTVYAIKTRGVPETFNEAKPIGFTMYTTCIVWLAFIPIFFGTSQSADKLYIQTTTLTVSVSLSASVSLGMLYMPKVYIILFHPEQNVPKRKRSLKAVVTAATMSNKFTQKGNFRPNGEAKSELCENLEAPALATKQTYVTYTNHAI
Chain of Metabotropic glutamate receptor 2 (Homo sapiens) (Q14416 19-872 limits assumed): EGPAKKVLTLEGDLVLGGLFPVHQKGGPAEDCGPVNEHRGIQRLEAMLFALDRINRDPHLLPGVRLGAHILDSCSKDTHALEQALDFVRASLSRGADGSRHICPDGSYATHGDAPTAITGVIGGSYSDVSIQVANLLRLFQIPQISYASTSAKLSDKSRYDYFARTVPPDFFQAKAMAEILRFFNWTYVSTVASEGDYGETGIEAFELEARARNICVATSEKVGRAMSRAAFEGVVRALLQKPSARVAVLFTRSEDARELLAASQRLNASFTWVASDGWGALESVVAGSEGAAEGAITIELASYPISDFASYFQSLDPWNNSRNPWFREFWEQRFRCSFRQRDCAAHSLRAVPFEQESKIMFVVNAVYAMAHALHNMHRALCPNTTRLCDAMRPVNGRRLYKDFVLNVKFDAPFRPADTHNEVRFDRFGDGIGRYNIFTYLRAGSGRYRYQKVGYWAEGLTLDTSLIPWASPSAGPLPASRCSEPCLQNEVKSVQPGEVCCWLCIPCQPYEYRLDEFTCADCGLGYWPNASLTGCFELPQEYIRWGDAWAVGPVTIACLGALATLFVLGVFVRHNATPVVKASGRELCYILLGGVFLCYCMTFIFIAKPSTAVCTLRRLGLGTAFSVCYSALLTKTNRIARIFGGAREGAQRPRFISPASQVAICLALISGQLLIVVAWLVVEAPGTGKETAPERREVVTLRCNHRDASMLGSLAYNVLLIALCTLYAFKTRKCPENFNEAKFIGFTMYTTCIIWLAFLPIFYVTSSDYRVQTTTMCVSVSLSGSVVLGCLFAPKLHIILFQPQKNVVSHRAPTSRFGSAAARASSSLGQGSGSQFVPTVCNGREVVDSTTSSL
Chain of Metabotropic glutamate receptor 7 (Homo sapiens) (Q14831 whole entry): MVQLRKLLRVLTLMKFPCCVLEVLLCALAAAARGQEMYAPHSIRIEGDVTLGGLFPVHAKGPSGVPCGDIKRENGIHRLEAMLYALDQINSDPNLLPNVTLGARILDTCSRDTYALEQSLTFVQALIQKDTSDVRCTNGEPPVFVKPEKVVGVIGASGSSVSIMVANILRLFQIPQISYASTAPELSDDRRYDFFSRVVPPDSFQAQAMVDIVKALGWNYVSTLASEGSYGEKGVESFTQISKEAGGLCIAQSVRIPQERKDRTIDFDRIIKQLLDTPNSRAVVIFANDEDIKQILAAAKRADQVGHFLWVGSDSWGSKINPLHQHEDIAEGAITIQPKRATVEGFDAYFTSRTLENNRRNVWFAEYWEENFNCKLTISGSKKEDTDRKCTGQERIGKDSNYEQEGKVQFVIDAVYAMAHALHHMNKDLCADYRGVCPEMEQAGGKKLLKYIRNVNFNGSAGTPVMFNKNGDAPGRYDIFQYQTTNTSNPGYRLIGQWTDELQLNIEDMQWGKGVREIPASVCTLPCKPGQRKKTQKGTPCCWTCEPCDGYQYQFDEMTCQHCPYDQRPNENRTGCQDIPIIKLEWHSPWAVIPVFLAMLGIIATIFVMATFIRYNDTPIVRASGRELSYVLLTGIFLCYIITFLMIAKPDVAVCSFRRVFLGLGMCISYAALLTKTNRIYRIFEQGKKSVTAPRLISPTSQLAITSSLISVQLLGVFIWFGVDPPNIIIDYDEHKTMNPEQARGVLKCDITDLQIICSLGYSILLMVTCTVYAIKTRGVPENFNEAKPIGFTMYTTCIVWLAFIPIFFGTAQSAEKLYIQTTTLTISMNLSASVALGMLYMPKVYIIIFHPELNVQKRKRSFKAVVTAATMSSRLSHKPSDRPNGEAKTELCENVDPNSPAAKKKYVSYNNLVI
Chain of Metabotropic glutamate receptor 8 (Homo sapiens) (O00222 whole entry): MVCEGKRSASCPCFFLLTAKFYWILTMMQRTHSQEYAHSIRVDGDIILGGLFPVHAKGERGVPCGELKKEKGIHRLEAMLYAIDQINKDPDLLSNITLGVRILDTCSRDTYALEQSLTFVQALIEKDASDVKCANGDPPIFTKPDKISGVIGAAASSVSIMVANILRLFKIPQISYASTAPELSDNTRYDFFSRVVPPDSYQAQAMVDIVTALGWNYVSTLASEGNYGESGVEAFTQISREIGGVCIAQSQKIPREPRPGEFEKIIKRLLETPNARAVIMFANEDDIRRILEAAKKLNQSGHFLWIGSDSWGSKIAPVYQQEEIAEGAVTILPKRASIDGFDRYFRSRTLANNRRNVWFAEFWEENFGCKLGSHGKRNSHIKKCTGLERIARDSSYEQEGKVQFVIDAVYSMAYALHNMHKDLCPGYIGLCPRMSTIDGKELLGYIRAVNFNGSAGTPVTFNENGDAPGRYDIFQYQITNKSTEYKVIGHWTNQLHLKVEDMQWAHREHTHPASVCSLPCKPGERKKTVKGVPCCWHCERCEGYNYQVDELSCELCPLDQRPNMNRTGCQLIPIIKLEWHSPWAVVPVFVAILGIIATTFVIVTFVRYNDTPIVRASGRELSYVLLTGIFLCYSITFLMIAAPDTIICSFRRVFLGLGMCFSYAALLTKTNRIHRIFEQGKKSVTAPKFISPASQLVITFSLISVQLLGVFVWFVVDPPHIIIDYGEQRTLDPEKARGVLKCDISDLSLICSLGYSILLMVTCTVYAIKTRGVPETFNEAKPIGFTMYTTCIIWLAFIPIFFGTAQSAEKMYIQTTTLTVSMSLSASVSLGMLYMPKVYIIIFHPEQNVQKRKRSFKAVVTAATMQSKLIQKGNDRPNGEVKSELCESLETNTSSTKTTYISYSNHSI
Chain of Metabotropic glutamate receptor 3 (Homo sapiens) (Q14832 23-879 limits assumed): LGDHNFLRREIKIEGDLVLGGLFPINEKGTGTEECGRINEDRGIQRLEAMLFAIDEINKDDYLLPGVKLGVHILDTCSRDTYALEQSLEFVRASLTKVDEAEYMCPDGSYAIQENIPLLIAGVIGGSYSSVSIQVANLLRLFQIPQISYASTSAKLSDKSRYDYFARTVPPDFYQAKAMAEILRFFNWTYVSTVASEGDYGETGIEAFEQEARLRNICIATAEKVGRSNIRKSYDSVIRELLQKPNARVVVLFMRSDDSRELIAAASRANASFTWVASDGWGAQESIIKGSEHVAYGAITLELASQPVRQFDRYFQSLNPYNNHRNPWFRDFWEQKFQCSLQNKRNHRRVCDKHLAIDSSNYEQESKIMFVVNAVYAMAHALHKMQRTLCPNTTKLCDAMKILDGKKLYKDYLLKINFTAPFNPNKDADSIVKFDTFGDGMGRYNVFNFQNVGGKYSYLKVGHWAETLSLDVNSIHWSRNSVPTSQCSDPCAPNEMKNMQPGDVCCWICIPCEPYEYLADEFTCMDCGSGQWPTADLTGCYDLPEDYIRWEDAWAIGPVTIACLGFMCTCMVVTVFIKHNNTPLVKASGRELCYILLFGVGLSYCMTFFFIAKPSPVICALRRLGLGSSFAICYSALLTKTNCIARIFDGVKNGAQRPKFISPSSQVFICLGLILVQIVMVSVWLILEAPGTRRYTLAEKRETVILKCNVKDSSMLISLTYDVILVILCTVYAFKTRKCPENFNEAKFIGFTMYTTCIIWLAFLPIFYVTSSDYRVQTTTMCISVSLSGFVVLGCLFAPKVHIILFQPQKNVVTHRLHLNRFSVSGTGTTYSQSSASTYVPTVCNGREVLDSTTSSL
Chain of Metabotropic glutamate receptor 7 (Rattus norvegicus) (P35400 whole entry, looked up): as the sequence (Q14831 whole entry) above, with R5G, A27V, N454H, S488T, A520S, D578N counted along it

For `N[C@@]1(C(=O)O)CC[C@@H]2[C@H]1[C@@]2(F)C(=O)O`, the Activity in assay [1] is 16.6 nM; in [2], greater than 100 nM; in [3] it was greater than 100 µM; in assay [4], greater than 100 µM; in assay [5] it was 89 nM; in assay [6], greater than 100 µM.

With `N[C@@]1(C(=O)O)CC[C@H]2[C@H](C(=O)O)[C@H]21` [EGLUMETAD], the Activity in assay [1] was 7.9 nM; in assay [2] it was 3000 nM; in [7], 11.5 µM; in assay [3], greater than 100 µM; in [4] it was greater than 100 µM; in [5] it was 21 nM. The compound also displayed an Activity in assay [6] greater than 100 µM. Also, the minimal effective dose with Rattus norvegicus amounted to 3 mg/kg.

`N[C@@]1(C(=O)O)CC[C@@H](C(=O)O)C1`: the Activity in assay [1] was 12000 nM; in assay [2], 18000 nM; in [7] it was 45 µM; in assay [3], 1000 µM; in assay [4] it was 90 µM; in assay [5], 860000 nM. This compound came in with an Activity in [6] of 15 µM.

Consider `N[C@]1(C(=O)O)[C@H]2[C@@H](C[C@@H]1F)[C@@H]2C(=O)O`, for which the Activity was greater than 100 µM in [7]; greater than 100 µM in assay [8]; greater than 100 nM in [9]; 45.4 nM in assay [10]; greater than 100 µM in [6]; greater than 100 µM in assay [11].

On to `N[C@@H](CCC(=O)O)C(=O)O`, for which the Activity in assay [2] was found to be 20000 nM; in [3], 5400 µM; in assay [4] it was 12 µM; in assay [5], 9000 nM; in [6] it was 4 µM.

On to `C[C@@H]1[C@H](C(=O)O)[C@H]1[C@H](N)C(=O)O`, for which the Activity was 188 nM in [1], 2.8 µM in assay [7], 2000 nM in assay [5] and greater than 100 µM in [6].

For the compound `N[C@H](C(=O)O)[C@H]1C[C@@H]1C(=O)O`, the Activity in assay [1] stood at 300 nM; in assay [2], 600 nM; in [7], 0.4 µM; in assay [3], 47 µM; in assay [5], 600 nM; in assay [6], 17 µM.

On to `C[C@H]1[C@H](C(=O)O)[C@H]1[C@H](N)C(=O)O`, for which the Activity is 8 nM in [1]; 1200 nM in assay [2]; 1.32 µM in [7]; greater than 100 µM in assay [3]; greater than 100 µM in [4]; 38 nM in [5]. Besides, the Activity in [6] is greater than 100 µM. In the assay on Rattus norvegicus, the minimal effective dose came to 0.0003 mg/kg.

As for `N[C@@]1(C(=O)O)CS[C@H]2[C@H](C(=O)O)[C@H]21`, the Activity in assay [1] was 4 nM; in assay [2], 2000 nM; in [7], 7 µM; in assay [3], greater than 100 µM; in [4], greater than 100 µM; in assay [5] it was 8 nM. In assay [6], this compound gave an Activity greater than 100 µM.

As to `N[C@@]1(C(=O)O)CO[C@H]2[C@H](C(=O)O)[C@H]21`, the Activity is 3 nM in assay [1]; 400 nM in assay [2]; 2 µM in assay [7]; greater than 100 µM in assay [3]; 21 µM in assay [4]; 5 nM in assay [5]. In addition, the Activity in assay [6] is greater than 100 µM.

For `COC[C@@H]1[C@H](C(=O)O)[C@H]1[C@H](N)C(=O)O`, the Activity in assay [1] was 300 nM; in assay [6] it was greater than 100 µM.

As to `N[C@H](C(=O)O)C1[C@@H](C(=O)O)[C@@H]1C(=O)O` (stereo not given in full), the Activity in assay [1] stood at 300 nM; in assay [2] it was 40000 nM; in [7], 32 µM; in assay [4], 23 µM; in assay [5] it was 200 nM; in assay [6], 389 µM. In addition, the Activity in assay [12] is 40 µM.

Take `COC[C@H]1[C@H](C(=O)O)[C@H]1[C@H](N)C(=O)O`: the Activity in [13] was greater than 100 µM; in assay [1], 100 nM.

On to `N[C@@]1(C(=O)O)CC(=O)[C@@H]2[C@H]1[C@@]2(F)C(=O)O`, for which the Activity is greater than 100 µM in assay [8]; greater than 100 nM in assay [9]; 2.7 nM in assay [10]; greater than 100 µM in assay [6]; greater than 100 µM in assay [11].
